≈ marks a conversion by molar mass, not a printed value.
How the values were obtained:
Type in all cases: functional
Staphylococcus aureus [1] = assay: Antimicrobial activity against community acquired methicillin-resistant Staphylococcus aureus 146 by broth microdilution method
Summary of the method: (§1)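 Broth microdilution run in triplicate following CLSI guidelines. Isolates were stored at –80°C in double-strength skim milk and subcultured twice on Trypticase soy agar with 5% sheep blood before testing.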

Staphylococcus aureus [2] = assay: Antimicrobial activity against methicillin-susceptible Staphylococcus aureus ATCC 25923 by broth microdilution method; summary of the method: as §1
Staphylococcus aureus [3] = assay: Antimicrobial activity against community acquired methicillin-resistant Staphylococcus aureus 144 by broth microdilution method; summary of the method: as §1
Staphylococcus aureus [4] = assay: Antimicrobial activity against community acquired methicillin-resistant Staphylococcus aureus 147 by broth microdilution method; summary of the method: as §1
Staphylococcus aureus [5] = assay: Antimicrobial activity against methicillin-susceptible Staphylococcus aureus ATCC 29213 by broth microdilution method; summary of the method: as §1
Staphylococcus aureus [6] = assay: Antimicrobial activity against hospital acquired methicillin-resistant Staphylococcus aureus 149 by broth microdilution method; summary of the method: as §1
Staphylococcus aureus [7] = assay: Antimicrobial activity against hospital acquired methicillin-resistant Staphylococcus aureus 152 by broth microdilution method; summary of the method: as §1
Staphylococcus aureus [8] = assay: Antimicrobial activity against hospital acquired methicillin-resistant Staphylococcus aureus 56 by broth microdilution method; summary of the method: as §1

C[C@H]1COc2c(N3CCN(C)CC3)c(F)cc3c(=O)c(C(=O)O)cn1c23.C[C@H]1COc2c(N3CCN(C)CC3)c(F)cc3c(=O)c(C(=O)O)cn1c23.O [LEVOFLOXACIN]
MIC (Staphylococcus aureus [1]): 8 µg/mL | MIC (Staphylococcus aureus [2]): 0.25 µg/mL | MIC (Staphylococcus aureus [3]): 0.5 µg/mL | MIC (Staphylococcus aureus [4]): 8 µg/mL | MIC (Staphylococcus aureus [5]): 0.25 µg/mL | MIC (Staphylococcus aureus [6]): 8 µg/mL | MIC (Staphylococcus aureus [7]): 0.25 µg/mL | MIC (Staphylococcus aureus [8]): 0.25 µg/mL

C[C@H]1c2cccc(O)c2C(=O)C2=C(O)[C@]3(O)C(=O)C(C(N)=O)=C(O)[C@@H](N(C)C)[C@@H]3[C@@H](O)[C@@H]21.O [DOXYCYCLINE]
MIC (Staphylococcus aureus [1]): 2 µg/mL | MIC (Staphylococcus aureus [2]): 0.25 µg/mL | MIC (Staphylococcus aureus [3]): 0.5 µg/mL | MIC (Staphylococcus aureus [4]): 2 µg/mL | MIC (Staphylococcus aureus [5]): 0.5 µg/mL | MIC (Staphylococcus aureus [6]): 0.5 µg/mL | MIC (Staphylococcus aureus [7]): 0.5 µg/mL | MIC (Staphylococcus aureus [8]): 8 µg/mL

CC[C@H]1OC(=O)[C@H](C)[C@@H](O[C@H]2C[C@@](C)(OC)[C@@H](O)[C@H](C)O2)[C@H](C)[C@@H](O[C@@H]2O[C@H](C)C[C@H](N(C)C)[C@H]2O)[C@](C)(O)C[C@@H](C)C(=O)[C@H](C)[C@@H](O)[C@]1(C)O [ERYTHROMYCIN]
MIC (Staphylococcus aureus [1]): > 32 µg/mL | MIC (Staphylococcus aureus [2]): 0.5 µg/mL (≈ 0.681 µM) | MIC (Staphylococcus aureus [3]): > 32 µg/mL | MIC (Staphylococcus aureus [4]): > 32 µg/mL | MIC (Staphylococcus aureus [5]): 1 µg/mL (≈ 1.36 µM) | MIC (Staphylococcus aureus [6]): > 32 µg/mL | MIC (Staphylococcus aureus [7]): 1 µg/mL (≈ 1.36 µM) | MIC (Staphylococcus aureus [8]): 32 µg/mL (≈ 43.6 µM)

CCC[C@@H]1C[C@@H](C(=O)N[C@@H]([C@H]2O[C@H](SC)[C@H](O)[C@@H](O)[C@H]2O)[C@H](C)Cl)N(C)C1 [CLINDAMYCIN]
MIC (Staphylococcus aureus [1]): 0.25 µg/mL (≈ 0.588 µM) | MIC (Staphylococcus aureus [2]): 0.125 µg/mL (≈ 0.294 µM) | MIC (Staphylococcus aureus [3]): > 16 µg/mL | MIC (Staphylococcus aureus [4]): 0.125 µg/mL (≈ 0.294 µM) | MIC (Staphylococcus aureus [5]): 0.125 µg/mL (≈ 0.294 µM) | MIC (Staphylococcus aureus [6]): 0.125 µg/mL (≈ 0.294 µM) | MIC (Staphylococcus aureus [7]): 0.125 µg/mL (≈ 0.294 µM) | MIC (Staphylococcus aureus [8]): 0.25 µg/mL (≈ 0.588 µM)

CC(=O)NC[C@H]1CN(c2ccc(N3CCOCC3)c(F)c2)C(=O)O1 [LINEZOLID]
MIC (Staphylococcus aureus [8]): 8 µg/mL (≈ 23.7 µM)

From ChEMBL document CHEMBL1275429, “Pharmacodynamic characterization of ceftobiprole in experimental pneumonia caused by phenotypically diverse Staphylococcus aureus strains” (Antimicrob Agents Chemother, 2008)
